Active and inactive are the calls of the source. No cut-off for these calls is given here.
Key:
[1] = Increase in glucose-stimulated insulin secretion in rat INS-1E cells at 10^-8 M after 60 mins in presence of 16.7 mM glucose; type: functional
Procedure, shortened: (§1)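 INS-1E cells were pre-cultured 72 h, then preincubated 15 min in M-KRB (pH 7.4, 1% BSA). They were exposed for 60 min at 37 °C to test agent diluted from a 10−3 M DMSO stock to final 10−12–10−6 M in M-KRB with 16.7 mM glucose, with DMSO equalized across solutions. Insulin in the supernatant was measured by RIA (anti-insulin antibody, 125I-insulin tracer, rat insulin standard), and cell protein by Bradford. Mean ± SEM is reported against the 16.7 mM glucose control.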

Homo sapiens = organism: Homo sapiens; assay: Effect on deoxy-D-glucose 2-[1.2-3H(N)] uptake in human Skeletal muscle cells at 10^-12 to 10^-10 M after 72 hrs by scintillation counter; type: functional
Procedure, shortened: (§2)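 Differentiated human skeletal muscle cells (2 weeks in differentiation medium, until multinucleated syncytia were visible) were exposed for 72 h to test agent at 10−8 to 10−12 M. Cells were then given a 15 min pulse at 37 °C in modified KRB with 0.1% BSA, 0.1 mM glucose, tritiated deoxy-D-glucose and 100 nM insulin. Uptake was stopped with washes in 50 mM glucose, cells were lysed in NaOH, and counts per min were read by scintillation and compared with untreated control.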

[2] = Increase in glucose-stimulated insulin secretion in rat INS-1E cells at 10^-10 M after 72 hrs in presence of 16.7 mM glucose; type: functional
Procedure, shortened: (§3)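 INS-1E cells were seeded and grown 72 h at 37 °C in growth medium containing test agent at final 10−12, 10−10 or 10−8 M, with DMSO equalized. After a 15 min preincubation in M-KRB, cells were stimulated 60 min with M-KRB at 3.3 or 16.7 mM glucose. Supernatant insulin was measured by RIA. Mean ± SEM is compared with the control at the matching glucose level.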

[3] = Increase in deoxy-D-glucose 2-[1.2-3H(N)] uptake in human Skeletal muscle cells at 10^-8 M after 72 hrs by scintillation counter relative to control; type: functional; procedure, shortened: as §2
[4] = (§4) Increase in glucose-stimulated insulin secretion in rat INS-1E cells at 1 uM after 60 mins in presence of 16.7 mM glucose; type: functional; procedure, shortened: as §1
[5] = Increase in glucose-stimulated insulin secretion in rat INS-1E cells at 10^-8 M after 72 hrs in presence of 3.3 mM glucose; type: functional; procedure, shortened: as §3
[6] = Decrease in glucose-stimulated insulin secretion in rat INS-1E cells at 10^-12 M after 72 hrs in presence of 3.3 mM glucose; set-up: scale not given: the % may be the effect or the level left
[7] = Increase in glucose-stimulated insulin secretion in rat INS-1E cells at 10^-10 M after 60 mins in presence of 16.7 mM glucose; type: functional; procedure, shortened: as §1
[8] = Increase in glucose-stimulated insulin secretion in rat INS-1E cells at 10^-8 M after 72 hrs in presence of 16.7 mM glucose; type: functional; procedure, shortened: as §3
INS-1E = assay: as §4; type: functional; procedure, shortened: as §1

Row | Compound | Activity [1] [%] | Activity (Homo sapiens) | Activity [2] [%] | Activity [3] [%] | Activity [4] [%] | Activity [5] [%] | Activity [6] [%] | Activity [7] [%] | Activity [8] [%] | Activity (INS-1E)
1 | C[C@@]12CCc3occc3[C@H]1CC[C@@]13C[C@@H](CC[C@H]12)[C@@](O)(CO)C3 [CAFESTOL] | 12 | inactive | 68 | 8 | 16 | 27 | 15 | 12 | 34 | 
2 | O=C(/C=C/c1ccc(O)c(O)c1)O[C@@H]1C[C@](O)(C(=O)O)C[C@@H](O)[C@H]1O |  |  |  |  |  |  |  |  |  | Active
3 | O=C(O)/C=C/c1ccc(O)c(O)c1 [CAFFEIC ACID] | 18 |  |  |  | 9 |  |  | 9 | 16 | 
4 | CN(CCOc1ccc(CC2SC(=O)NC2=O)cc1)c1ccccn1 (stereo not given) [ROSIGLITAZONE] |  |  |  | 7 |  |  |  |  |  | 
